How the values were obtained:
[1] = Selectivity index, ratio of IC50 for ovine COX1 to IC50 for human recombinant COX2
Procedure, shortened: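 Ovine COX-1 and human recombinant COX-2 tested in parallel with a fluorescent COX inhibitor screening kit. […] The index is the COX-1 IC50 divided by the COX-2 IC50.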

[2] = molecular target: T1, Prostaglandin G/H synthase 1 (Ovis aries, UniProt P05979); test: Inhibition of ovine COX1 by fluorescence assay
T1 sequence (P05979 whole entry): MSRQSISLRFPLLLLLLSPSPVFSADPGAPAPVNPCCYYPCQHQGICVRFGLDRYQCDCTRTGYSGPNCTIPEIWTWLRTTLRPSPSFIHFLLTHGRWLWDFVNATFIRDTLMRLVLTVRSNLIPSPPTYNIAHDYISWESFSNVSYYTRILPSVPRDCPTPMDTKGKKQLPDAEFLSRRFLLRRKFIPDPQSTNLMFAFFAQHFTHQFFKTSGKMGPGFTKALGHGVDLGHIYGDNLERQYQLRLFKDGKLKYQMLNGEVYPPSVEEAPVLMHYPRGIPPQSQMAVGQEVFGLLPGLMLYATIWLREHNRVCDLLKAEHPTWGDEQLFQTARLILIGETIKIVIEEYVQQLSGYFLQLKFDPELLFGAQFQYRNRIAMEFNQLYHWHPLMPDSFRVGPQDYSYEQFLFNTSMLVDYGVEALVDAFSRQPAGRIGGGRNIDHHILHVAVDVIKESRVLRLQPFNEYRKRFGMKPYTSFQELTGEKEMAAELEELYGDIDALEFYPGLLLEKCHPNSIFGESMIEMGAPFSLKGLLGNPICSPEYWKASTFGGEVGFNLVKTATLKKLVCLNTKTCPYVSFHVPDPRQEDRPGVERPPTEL
Procedure, shortened: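 Ovine COX-1 tested in vitro with a fluorescent COX-1/COX-2 inhibitor screening kit. Each value is the mean of three determinations, with deviation from the mean under 10%.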

[3] = molecular target: T2, Prostaglandin G/H synthase 2 (Homo sapiens, UniProt P35354); test: Inhibition of human recombinant COX2 by fluorescence assay
T2 sequence (P35354 whole entry): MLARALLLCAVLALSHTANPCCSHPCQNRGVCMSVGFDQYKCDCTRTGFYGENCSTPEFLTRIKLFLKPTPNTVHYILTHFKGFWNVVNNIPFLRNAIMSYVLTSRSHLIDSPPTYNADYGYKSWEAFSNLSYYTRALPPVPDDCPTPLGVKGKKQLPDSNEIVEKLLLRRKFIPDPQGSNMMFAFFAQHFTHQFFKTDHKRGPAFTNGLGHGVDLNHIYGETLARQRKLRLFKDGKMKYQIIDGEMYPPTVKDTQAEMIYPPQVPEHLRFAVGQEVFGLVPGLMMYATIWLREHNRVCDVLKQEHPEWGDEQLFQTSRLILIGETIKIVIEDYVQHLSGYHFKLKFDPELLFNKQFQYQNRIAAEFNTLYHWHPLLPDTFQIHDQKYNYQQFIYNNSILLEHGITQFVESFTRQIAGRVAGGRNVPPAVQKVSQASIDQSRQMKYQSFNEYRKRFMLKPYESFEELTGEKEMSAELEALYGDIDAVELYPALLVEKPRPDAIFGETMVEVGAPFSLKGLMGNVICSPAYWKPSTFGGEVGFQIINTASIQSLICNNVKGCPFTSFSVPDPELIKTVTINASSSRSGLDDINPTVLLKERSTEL

SMILES	Ratio IC50 [1]	IC50 [2]	IC50 [3]
NS(=O)(=O)c1ccc(-n2cc(-c3ccccc3)nn2)cc1	> 77	> 100 µM	1.3 µM
COc1ccc(-c2cn(Cc3ccc(S(N)(=O)=O)cc3)nn2)cc1	> 7.7	> 100 µM	13 µM
NS(=O)(=O)c1ccc(Cn2cc(-c3ccc(Cl)cc3)nn2)cc1	> 3.6	> 100 µM	28 µM
NS(=O)(=O)c1ccc(CCn2cc(-c3ccc(F)cc3)nn2)cc1	> 100	> 100 µM	1 µM
NS(=O)(=O)c1ccc(-n2cc(-c3ccc(Cl)cc3)nn2)cc1	16.1	21 µM	1.3 µM
NS(=O)(=O)c1ccc(Cn2cc(-c3ccc(F)cc3)nn2)cc1	13.3	20 µM	1.5 µM
NS(=O)(=O)c1ccc(-n2cc(-c3ccc(F)cc3)nn2)cc1	> 7.4	> 100 µM	13.5 µM
COc1ccc(-c2cn(CCc3ccc(S(N)(=O)=O)cc3)nn2)cc1	> 3.7	> 100 µM	27 µM
Cc1ccc(-c2cn(Cc3ccc(S(N)(=O)=O)cc3)nn2)cc1	> 83	> 100 µM	1.2 µM
NS(=O)(=O)c1ccc(CCn2cc(-c3ccccc3)nn2)cc1	> 91	> 100 µM	1.1 µM
Cc1ccc(-c2cn(CCc3ccc(S(N)(=O)=O)cc3)nn2)cc1	> 29	> 100 µM	3.4 µM
NS(=O)(=O)c1ccc(CCn2cc(-c3ccc(Cl)cc3)nn2)cc1	> 588	> 100 µM	0.17 µM
NS(=O)(=O)c1ccc(Cn2cc(-c3ccccc3)nn2)cc1	6	39 µM	6.5 µM
Cc1ccc(-c2cn(-c3ccc(S(N)(=O)=O)cc3)nn2)cc1	4.6	65 µM	14 µM
COc1ccc(-c2cn(-c3ccc(S(N)(=O)=O)cc3)nn2)cc1	> 9.1	> 100 µM	11 µM

Source: ChEMBL document CHEMBL2396544, “1,4-Diaryl-substituted triazoles as cyclooxygenase-2 inhibitors: Synthesis, biological evaluation and molecular modeling studies” (Bioorg Med Chem, 2013)
